Source: PubChem BioAssay (several laboratories)
The list is not random: actives were taken first. Their share in the collection is about 3.7%.
ROMK mod: modulators of human ROMK potassium channel | Tet-inducible ROMK, thallium flux fluorescence; actives lie on both sides | B-score at 10 µM | 130,000 compounds, 2% hits | P48048 | AID 1918;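 active = signal ratio slope over the read window, or its plate-corrected B-score, at least 3 SD from the plate mean, either direction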;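 also: B-score of the F/F0 ratio slope over 7 to 12 s after thallium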
Target sequence (P48048 whole entry, looked up): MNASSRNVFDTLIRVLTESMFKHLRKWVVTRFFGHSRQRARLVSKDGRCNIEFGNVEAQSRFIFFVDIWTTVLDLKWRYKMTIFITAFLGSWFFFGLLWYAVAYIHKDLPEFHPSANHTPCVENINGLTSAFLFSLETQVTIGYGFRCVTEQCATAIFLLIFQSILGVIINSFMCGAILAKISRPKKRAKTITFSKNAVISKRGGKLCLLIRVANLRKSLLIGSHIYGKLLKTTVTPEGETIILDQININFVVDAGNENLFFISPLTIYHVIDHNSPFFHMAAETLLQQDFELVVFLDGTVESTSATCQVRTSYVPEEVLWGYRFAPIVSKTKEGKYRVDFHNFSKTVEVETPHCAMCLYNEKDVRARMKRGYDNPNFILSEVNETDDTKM
Cl transport mod: modulates chloride dependent transport by human KCC2 | KCC2 cells, thallium flux FluoZin-2 fluorescence | 190,000 compounds, 2.2% hits | B-score of Tl+ flux slope (higher = more flux/activation; lower = inhibition) at 10 µM | AID 1456;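 active = thallium flux slope and its plate-corrected score both differing from the plate sample mean at a set confidence after two filtering rounds, in either direction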;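 also: slope of fluorescence scaled to starting intensity during 10 to 20 s after thallium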
Arbovirus inh: blocks arbovirus infection; AID 1251; 200,000 compounds, 0.37% hits; arbovirus infection cell-based antiviral screen; inhibition, % at 10 µM; in the data active = inhibition above about 30%
Calpain2 inh: inhibitors of pig calpain II; AID 1236; purified calpain II, fluorogenic peptide substrate, 30 min; 220,000 compounds, 0.37% hits; inhibition, % at 16 µM;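 active = inhibition above about 50%, limit read from the data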
Mdm2 ligase inh: Mdm2 E3 ligase (human) inhibition. cell-based MDM2 ubiquitination luciferase reporter, 2 h; 0 = plate control, 100 = twice control, blank-subtracted. signal enhancement, % at 5 µM. 210,000 compounds, 0.11% hits. AID 1230;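 active = signal enhancement of 30% or more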;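 also: luminescence tracks abundance of the self-degrading MDM2-luciferase fusion protein; higher signal means inhibition of MDM2 E3 ligase activity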
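Assay system: stable mammalian line carrying autodegrading MDM2–luciferase fusion reporter; amount: 2000 cells seeded into each well; buffer or medium: DMEM; benchmarks: plate control and blank wells; signal: luciferase luminescence; timing: 2 h compound exposure at 37 °C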
PKD1 kinase inh: PKD1 (human) kinase inhibition; Q15139; 200,000 compounds, 0.056% hits; AID 797; PKD1 kinase fluorescence polarization assay; inhibition, % (concentration not given with the values); in the data active = inhibition above about 50%
Active calls of the source: *; i = inactive; . = no result given.

SMILES	ROMK mod	Cl transport mod	Arbovirus inh	Calpain2 inh	Mdm2 ligase inh	PKD1 kinase inh
Cc1sc(NC(=O)c2ccccc2)c(C#N)c1-c1ccccc1	.	2.9	4	-76	-6	-9
COc1ccc(/C=C(\NC(=O)c2ccccc2Cl)C(=O)NCCCC(=O)O)cc1	0.73	0.56	9	52*	-16	0
COC(=O)c1ccc(OC)c(CSc2nnc(COc3ccc(Cl)cc3)o2)c1	.	-0.87	9	51*	-3	1
O=C(c1ccco1)N1CCN(C(=O)c2ccc(COc3ccc(Cl)cc3Cl)o2)CC1	.	-3.4*	.	.	.	-2
CCOC(=O)c1c(CNCCN(CC)CC)n(C)c2cc(Br)c(OC)cc12	-2.2	-3*	-33	-3	.	8
CCCc1cc2c(-c3ccccc3)cc(=O)oc2cc1OCc1ccc(C(=O)O)o1	.	-3.3	-13	-36	4	7
CC(=O)/C(=C/Nc1ccc(Oc2ccccc2)cc1)c1ccccc1	.	.	12	23	2	-7
CN(C)c1cccc(C(=O)OCC(=O)Nc2ccccc2Cl)c1	-2.1	-0.47	-6	56*	7	-2
Cc1ccc(Nc2ccc(C(=O)NCCc3ccccc3)cn2)cc1	2.1	-0.11	-3	3	-12	-13
CC1=C(C(=O)OCC2CCCO2)C(c2ccc(C)o2)C2=C(CC(c3ccc(N(C)C)cc3)CC2=O)N1 (stereo unspecified)	-1.2	0.24	-4	99*	-8	-4
CCCCn1c(SCC(=O)/C(C#N)=C(\C)N)nc2ccccc2c1=O	3*	24*	-2	-17	-8	22
Oc1ccc(-c2n[nH]c(=S)n2-c2ccc3c(c2)OCCO3)c(O)c1	.	-0.59	33*	-12	13	-2
COc1ccc2[nH]c(C(=O)O)c(CCNC(C)=O)c2c1	.	-0.72	5	-87	40*	1
COC(=O)c1ccc(N2C(=O)CC(Sc3n[nH]c(C)n3)C2=O)cc1 (stereo unspecified)	.	1.4	2	-28	-1	-5
COC(=O)C(Cc1ccc(OC(=O)c2ccc(C(F)(F)F)cc2)cc1)N1Cc2ccccc2C1=O (stereo unspecified)	.	0.65	-1	71*	-28	3
Cc1cc(C(=O)Nc2cccc3ccccc23)n(-c2ccccc2)n1	.	-0.29	-5	-49	42*	-1
O=C(O)CCCNC(=O)/C(=C\C=C\c1ccccc1)NC(=O)c1ccccc1Cl	0.12	-1.1	9	17	-3	-6
O=C(OCn1ncc(Br)c(Br)c1=O)c1c(F)cccc1F	-4.2*	.	-45	-31	.	0
CCOC(=O)NNC(=O)C1CCC(C)CC1 (stereo unspecified)	-0.32	0.034	0	-31	-5	-4
CCOc1ccccc1Nc1nnc(Cc2ccccc2Cl)c(=O)[nH]1	.	1.7	6	63*	-2	2
CCOc1cc2[nH]c(=S)n(CCN3CCCCC3CC)c(=O)c2cc1OCC (stereo unspecified)	0.018	0.68	-5	-29	-31	-6
Cc1ccc(S(=O)(=O)N2CCN(C(=O)CC(C)C)CC2)cc1	-0.59	0.15	12	16	32*	-4
COCCSc1ccccc1C(=O)Nc1ccccc1C#N	0.49	0.48	-2	-17	-2	2
Cc1nc(N2CCc3ccccc32)[nH]c(=O)c1CCC(C)C	-0.035	0.79	.	.	.	-13
O=C(Nc1nc(=O)[nH]s1)c1ccccc1	0.35	0.51	11	57*	-6	-2
SMILES	ROMK mod	Cl transport mod	Arbovirus inh	Calpain2 inh	Mdm2 ligase inh	PKD1 kinase inh
CC1Cc2ccccc2N1C(=S)NC(=O)c1ccc(Cl)cc1Cl (stereo unspecified)	7.8*	51*	-17	14	-5	-4
O=C(Nc1ccc(Br)cn1)c1cccc2c1-c1ccccc1C2=O	0.84	-0.24	-12	-27	-14	-1
CC(C)NC(=O)COc1ccc2c(c1)C(=O)CC(C)(C)O2	-0.59	-0.02	-1	i	-9	-2
COc1ccc(/C=C2\SC(=S)N(CCCC(=O)Nc3ccccn3)C2=O)cc1OC	.	0.78	5	-16	-15	-2
CC1=NN(c2ccccc2)C(=O)/C1=C\c1cn(-c2ccccc2)nc1C	0.47	-0.44	0	-6	-2	-4
Cc1cccc(N2CCN(C(=O)C3CCCN(S(=O)(=O)c4cccc5cccnc45)C3)CC2)c1C (stereo unspecified)	.	.	15	.	.	.
CC(=O)NC1=NN(C(C)=O)C(C)(c2ccccc2)S1 (stereo unspecified)	.	.	-8	-32	-6	8
O=C(Nc1nc2c(s1)C(=O)CCC2)c1ccccc1	.	0.28	-2	15	-35	-7
O=C(O)/C=C\c1ccccc1Oc1cccc(Cl)c1	0.75	-2.6	7	-18	-1	-3
O=c1[nH][nH]c2ccccc2c1=O	.	-0.096	.	-5	-10	.
O=C(O)Cc1csc(-c2ccccc2)n1	0.19	-0.43	3	-28	-11	3
O=C(NCc1ccccc1)C(=O)Nc1nc(C23CC4CC(CC(C4)C2)C3)cs1	.	3.9*	7	23	-7	-11
O=C1NC(=S)S/C1=C\c1cc2ccccc2nc1N1CCCCC1	.	.	.	56*	-6	.
CCOc1ccccc1Cn1c(=O)sc2ccccc21	0.29	-1.1	2	51*	-5	-2
CN(C(=O)CSc1nc2ccc([N+](=O)[O-])cc2s1)C1CCS(=O)(=O)C1 (stereo unspecified)	.	1.2	.	-15	.	.
O=C(c1cncc(Br)c1)N1CCCc2ccccc21	0.087	-0.68	-2	-4	-13	-10
N#C/C(=C/c1ccc(N2CCCCC2)o1)C(=O)Nc1ccc2ccccc2c1	.	i	-7	-25	-6	-45
Brc1ccccc1-c1nnc(SCc2nc3ccccc3s2)o1	0.2	-1.8	34*	12	-6	-7
O=C(Nc1cccnc1)c1cccs1	-0.026	-0.3	24	64*	-1	-2
O=C(N/N=C/c1ccco1)c1cc(-c2ccc3ccccc3c2)n[nH]1	-0.95	-1.2	-44	-67	-14	5
Cc1ccccc1NS(=O)(=O)c1cc(C(=O)NCc2ccco2)ccc1C	-1.8	.	1	10	8	-3
S=C(Nc1ccc(Cl)c(Cl)c1)NC1CCN(Cc2ccccc2)CC1	.	-2.1	-35	31	-7	1
Cc1cccc(-c2nc(CS(=O)CC(=O)N3CCCCC3)c(C)o2)c1 (stereo unspecified)	.	.	12	-4	5	0
CC1Cc2ccccc2N1C(=O)C1CCCN(S(=O)(=O)c2cccc3nsnc23)C1 (stereo unspecified)	-3.1*	-0.11	-7	55*	-6	-4
COc1ccc(-c2nnc(Nc3nc4c(OC)cccc4s3)o2)cc1	.	9.5*	-26	-136	-19	-1
CCCCN(CCCC)C(=S)NC(=O)c1ccccc1Cl	2.7*	65*	-25	10	-8	-5
